ChEMBL document CHEMBL4033794, “Discovery of Trifluoromethyl Glycol Carbamates as Potent and Selective Covalent Monoacylglycerol Lipase (MAGL) Inhibitors for Treatment of Neuroinflammation” (J Med Chem, 2018)
pIC50: −log10 of the molar value. ≈ marks a conversion by molar mass, not a printed value. Calls of active or inactive are those of the source. No cut-off for these calls is given here.

How the values were obtained:
[1] = molecular target: T1, Fatty-acid amide hydrolase 1 (Homo sapiens, UniProt O00519); assay: Inhibition of recombinant human FAAH using fluorogenic arachidonoyl-AMC as substrate preincubated for 30 mins followed by substrate addition measured after 60 mins by fluorescence based assay
T1 sequence (O00519 whole entry): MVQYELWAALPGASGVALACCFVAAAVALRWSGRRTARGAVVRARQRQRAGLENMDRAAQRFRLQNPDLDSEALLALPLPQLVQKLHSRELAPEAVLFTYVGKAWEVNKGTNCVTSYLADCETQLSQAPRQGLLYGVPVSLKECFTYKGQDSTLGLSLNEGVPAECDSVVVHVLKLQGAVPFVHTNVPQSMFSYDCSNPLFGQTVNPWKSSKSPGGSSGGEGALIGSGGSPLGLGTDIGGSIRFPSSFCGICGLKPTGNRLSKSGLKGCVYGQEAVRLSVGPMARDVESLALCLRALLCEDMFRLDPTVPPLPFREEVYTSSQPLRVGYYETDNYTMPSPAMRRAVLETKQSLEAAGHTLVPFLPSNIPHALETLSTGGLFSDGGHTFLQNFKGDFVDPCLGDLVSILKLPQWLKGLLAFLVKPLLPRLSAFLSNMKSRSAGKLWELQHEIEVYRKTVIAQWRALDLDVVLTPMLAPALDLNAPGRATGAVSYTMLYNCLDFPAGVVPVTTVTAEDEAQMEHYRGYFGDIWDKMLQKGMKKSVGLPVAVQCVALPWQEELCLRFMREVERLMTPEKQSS
Outline: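 Human recombinant FAAH (0.0125 U final) in 50 mM Tris pH 9.0, 1 mM EDTA, preincubated 30 min at room temperature with compound (30 μM to 0.3 nM final); arachidonoyl-AMC 5 μM added, 60 min reaction, read Ex/Em 355/460. Inhibition vs no-compound and full-inhibition controls; four-parameter fit; geometric mean of ≥3 experiments.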

[2] = Thermodynamic solubility of the compound at pH 6.5 after 24 hrs; assay type: physicochemical; conditions: buffer, read-out: Therm_solubility
[3] = molecular target: T2, CES1 (liver carboxylesterase 1) (Homo sapiens, UniProt P23141); assay: Inhibition of human CES1 at 10 uM
T2 sequence (P23141 whole entry): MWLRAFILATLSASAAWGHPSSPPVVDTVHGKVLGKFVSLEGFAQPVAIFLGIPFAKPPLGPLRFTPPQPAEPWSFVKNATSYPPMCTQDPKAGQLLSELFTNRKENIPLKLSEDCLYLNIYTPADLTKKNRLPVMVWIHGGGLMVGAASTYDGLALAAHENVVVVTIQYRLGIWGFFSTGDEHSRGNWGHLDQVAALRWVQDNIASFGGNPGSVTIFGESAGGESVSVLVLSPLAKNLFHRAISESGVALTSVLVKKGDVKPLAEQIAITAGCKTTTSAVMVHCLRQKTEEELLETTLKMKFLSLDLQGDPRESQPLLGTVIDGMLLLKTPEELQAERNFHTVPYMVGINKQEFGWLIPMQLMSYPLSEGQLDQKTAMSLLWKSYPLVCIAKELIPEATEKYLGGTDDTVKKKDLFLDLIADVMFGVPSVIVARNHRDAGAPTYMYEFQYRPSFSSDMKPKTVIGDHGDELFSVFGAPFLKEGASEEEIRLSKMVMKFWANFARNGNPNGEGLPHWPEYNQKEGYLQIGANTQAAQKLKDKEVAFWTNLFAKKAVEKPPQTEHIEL
Outline: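 Panel of 42 human serine hydrolases, each exposed to inhibitor at 10 µM; activity expressed as percent inhibition.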

[4] = Intrinsic clearance in human hepatocytes in presence of CYP inhibitor ABT; assay type: ADME, cell-based, Hepatocyte; conditions: with ABT (CYP inhibitor), concentration not stated, read-out: CLH
Outline: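 Cryopreserved human hepatocyte substrate-depletion assay run with ABT present; scaled intrinsic clearance in mL/min/kg.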

[5] = Plasma clearance in Beagle dog at 1 mg/kg, iv administered via cephalic vein measured up to 24 hrs post dose by HPLC-MS/MS analysis; assay type: ADME, organism-based, Canis lupus familiaris
Outline: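 Fasted male beagles (n = 2), fed ~4 h post-dose, given 1 mg/kg IV bolus via cephalic vein in 3% DMA/10% Solutol HS15/10% Miglyol/77% of 20% SBECD, 0.5 mL/kg. Jugular blood pre-dose and 0.083–24 h; plasma HPLC-MS/MS; non-compartmental analysis.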

[6] = Plasma clearance in non-human primate at 1 mg/kg, iv administered via cephalic vein measured up to 24 hrs post dose by HPLC-MS/MS analysis; assay type: ADME, organism-based, Macaca mulatta; conditions: rhesus monkey
Outline: (§1)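 Fasted male non-human primates (n = 2), fed ~1 h post-dose; 1 mg/kg IV bolus via saphenous or cephalic vein in 3% DMA/10% Solutol HS15/10% Miglyol/77% of 20% SBECD, 0.5 mL/kg. Femoral blood pre-dose and 0.083–24 h; plasma HPLC-MS/MS; non-compartmental analysis.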

[7] = Half life in Beagle dog at 1 mg/kg, iv administered via cephalic vein measured up to 24 hrs post dose by HPLC-MS/MS analysis; assay type: ADME, organism-based, Canis lupus familiaris; conditions: in vivo
[8] = Half life in non-human primate at 1 mg/kg, iv administered via cephalic vein measured up to 24 hrs post dose by HPLC-MS/MS analysis; assay type: ADME, organism-based, Macaca mulatta; conditions: rhesus monkey, in vivo; outline: as §1
[9] = Unbound fraction in C57BL6J mouse plasma at 1 mg/kg, sc measured up to 24 hrs post dose by HPLC-MS/MS analysis; assay type: ADME, organism-based
CYP3A4 = CYP3A4 (Homo sapiens, UniProt P08684); assay: Inhibition of CYP3A4 (unknown origin) at 3 uM; assay type: ADME
Outline: (§2)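 Competitive inhibition screen of CYP3A4, 2D6, 2C9, 2C8 and 1A2 using isoform-relevant probe substrates, compound at 3 μM.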

CYP2D6 = CYP2D6 (Homo sapiens, UniProt P10635); assay: Inhibition of CYP2D6 (unknown origin) at 3 uM; assay type: ADME; outline: as §2
CYP2C8 = molecular target: T3, CYP2C8 (Homo sapiens, UniProt P10632); assay: Inhibition of CYP2C8 (unknown origin) at 3 uM; assay type: ADME; outline: as §2
T3 sequence (P10632 whole entry): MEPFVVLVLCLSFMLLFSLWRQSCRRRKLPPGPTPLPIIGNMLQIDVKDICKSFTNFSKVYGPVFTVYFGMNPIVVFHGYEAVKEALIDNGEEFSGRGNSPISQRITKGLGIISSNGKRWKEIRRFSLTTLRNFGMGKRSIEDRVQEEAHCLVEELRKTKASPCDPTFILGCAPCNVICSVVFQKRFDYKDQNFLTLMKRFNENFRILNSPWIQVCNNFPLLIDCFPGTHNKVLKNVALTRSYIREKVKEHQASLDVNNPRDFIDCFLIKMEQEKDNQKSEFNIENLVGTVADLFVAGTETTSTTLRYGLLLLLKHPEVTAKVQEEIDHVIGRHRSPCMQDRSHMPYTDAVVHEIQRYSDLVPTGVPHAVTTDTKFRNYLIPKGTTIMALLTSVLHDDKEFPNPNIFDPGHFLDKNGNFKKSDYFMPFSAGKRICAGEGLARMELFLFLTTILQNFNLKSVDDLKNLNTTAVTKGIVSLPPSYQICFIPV

Mus musculus [10] = species: Mus musculus; conditions: C57BL6J, 1 mg/kg
Mus musculus [11] = species: Mus musculus; conditions: C57BL6J, 1 mg/kg; remark: listed apart in the source

Chain of CYP2D6 (P10635 whole entry): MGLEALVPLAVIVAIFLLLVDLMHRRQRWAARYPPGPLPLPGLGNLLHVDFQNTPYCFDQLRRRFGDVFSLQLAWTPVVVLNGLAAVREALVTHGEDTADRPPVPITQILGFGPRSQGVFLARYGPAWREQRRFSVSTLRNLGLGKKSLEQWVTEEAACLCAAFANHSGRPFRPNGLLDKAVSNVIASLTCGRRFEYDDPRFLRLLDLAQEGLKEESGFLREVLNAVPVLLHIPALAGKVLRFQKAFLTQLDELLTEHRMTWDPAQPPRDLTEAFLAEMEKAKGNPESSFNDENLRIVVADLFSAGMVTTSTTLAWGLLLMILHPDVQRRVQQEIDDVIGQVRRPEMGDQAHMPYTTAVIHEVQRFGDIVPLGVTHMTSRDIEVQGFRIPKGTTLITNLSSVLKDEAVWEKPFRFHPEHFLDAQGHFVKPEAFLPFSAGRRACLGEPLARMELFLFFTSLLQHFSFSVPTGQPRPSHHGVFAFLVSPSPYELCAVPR
Chain of CYP3A4 (P08684 whole entry, canonical isoform): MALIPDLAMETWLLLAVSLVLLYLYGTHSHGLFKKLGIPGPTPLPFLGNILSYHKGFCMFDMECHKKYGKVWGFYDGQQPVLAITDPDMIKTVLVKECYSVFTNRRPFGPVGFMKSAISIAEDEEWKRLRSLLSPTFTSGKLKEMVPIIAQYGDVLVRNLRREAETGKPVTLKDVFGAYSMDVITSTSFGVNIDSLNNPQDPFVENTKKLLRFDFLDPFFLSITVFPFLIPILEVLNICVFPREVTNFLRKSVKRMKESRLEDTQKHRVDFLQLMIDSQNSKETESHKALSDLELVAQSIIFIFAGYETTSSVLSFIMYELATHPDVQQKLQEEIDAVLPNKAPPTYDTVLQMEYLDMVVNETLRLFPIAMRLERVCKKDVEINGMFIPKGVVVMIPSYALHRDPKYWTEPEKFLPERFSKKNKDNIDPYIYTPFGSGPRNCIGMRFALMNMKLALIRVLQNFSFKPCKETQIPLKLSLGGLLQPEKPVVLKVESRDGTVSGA

SMILES: O=C(O[C@H](CO)C(F)(F)F)N1C[C@@H]2[C@H](C1)[C@H]2c1ccn(-c2ccc(F)cc2)n1
- pIC50 [1]: 5.51
- solubility thermodynamic at 24 h [2]: 25 µM (≈ 9.98 µg/mL)
- inhibition at 10 µM [3]: 80%
- CLint scaled [4]: 37 mL/min/kg
- clearance [5]: 21 mL/min/kg
- clearance [6]: 16 mL/min/kg
- half-life [7]: 1.7 h
- half-life [8]: 1.7 h
- fraction unbound at 24 h [9]: 0.0135
- inhibition at 3 µM (CYP3A4): < 10%
- inhibition at 3 µM (CYP2D6): < 10%
- inhibition at 3 µM (CYP2C8): < 10%
- inhibition (Mus musculus [10]): Active
- inhibition (Mus musculus [11]): Active
